Reference: ChEMBL document CHEMBL4433206, “Novel Lysine-Based Thioureas as Mechanism-Based Inhibitors of Sirtuin 2 (SIRT2) with Anticancer Activity in a Colorectal Cancer Murine Model” (J Med Chem, 2019)
Active and inactive are the calls of the source. The rule behind the calls is not given here.

Key:
[1] = target: T1, NAD-dependent protein deacetylase sirtuin-1 (Homo sapiens) (UniProt Q96EB6); assay: Inhibition of SIRT1 in human HCT116 cells assessed as increase in acetylated p53 K382 level at 25 uM after 6 hrs by Western blot analysis; assay type: cell-based
T1 sequence (whole entry): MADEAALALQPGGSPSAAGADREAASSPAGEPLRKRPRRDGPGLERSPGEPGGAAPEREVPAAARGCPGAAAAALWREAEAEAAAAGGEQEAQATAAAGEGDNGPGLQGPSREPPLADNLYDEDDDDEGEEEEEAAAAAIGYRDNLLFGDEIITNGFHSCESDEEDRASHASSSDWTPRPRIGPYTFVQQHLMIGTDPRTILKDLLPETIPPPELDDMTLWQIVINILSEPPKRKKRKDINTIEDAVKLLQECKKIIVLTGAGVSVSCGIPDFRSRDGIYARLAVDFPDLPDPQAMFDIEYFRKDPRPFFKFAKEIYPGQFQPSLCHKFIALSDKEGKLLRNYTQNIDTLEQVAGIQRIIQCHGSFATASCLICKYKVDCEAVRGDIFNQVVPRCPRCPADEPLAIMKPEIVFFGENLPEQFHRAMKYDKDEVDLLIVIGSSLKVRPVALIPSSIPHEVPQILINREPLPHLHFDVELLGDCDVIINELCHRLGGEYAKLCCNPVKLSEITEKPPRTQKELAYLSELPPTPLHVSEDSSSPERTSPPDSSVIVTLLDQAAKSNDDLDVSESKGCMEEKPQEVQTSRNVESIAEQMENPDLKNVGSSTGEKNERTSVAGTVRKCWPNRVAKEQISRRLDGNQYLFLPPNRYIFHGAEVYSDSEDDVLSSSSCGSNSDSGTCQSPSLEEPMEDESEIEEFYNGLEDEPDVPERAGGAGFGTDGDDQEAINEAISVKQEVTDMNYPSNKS

HCT-116 [2] = assay: Growth inhibition of human HCT116 cells after 72 hrs by CellTiter-Blue assay; assay type: functional; details: HCT-116, 72 h
A549 [3] = assay: Growth inhibition of human A549 cells after 72 hrs by CellTiter-Blue assay; assay type: functional; details: A549, 72 h
HCT-116 [4] = assay: Antitumor activity against human HCT116 cells harboring KRAS G13D mutant xenografted in NSG mouse assessed as tumor growth inhibition by measuring reduction in tumor weight at 100 mg/kg, ip administered daily for 12 days and measured post-last dose relative to control; assay type: functional; details: HCT-116, ip, 288 h, read-out: TGI
Method in brief: (§1)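 NSG mice, female and male, about 4–8 weeks old, were implanted with 1 × 10⁶ HCT116 cells on both sides of the abdomen. Tumours grew 3–5 days until visible. Compound was given ip daily for 12 days in vehicle containing 10% DMSO and 10% Kolliphor EL (dosing solution 10 mg/mL); control mice received vehicle. Tumour volume was measured daily; tumours were excised and weighed on the last day. Unpaired two-tailed t-test.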

HCT-116 [5] = assay: Inhibition of anchorage-independent cell growth in human HCT116 cells assessed as reduction in colony formation incubated for 5 days followed by compound re-addition and measured after 9 to 11 days by nitro blue tetrazolium chloride-based soft agar colony formation assay; assay type: functional
Method in brief: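 HCT116 cells were mixed at 500 cells/mL into 0.3% agar growth layer over a 0.6% agar base layer (McCoy's medium, 10% calf serum). Both layers held inhibitor at 2.5–50 μM final. Wells were run in triplicate at 37 °C. Inhibitor-containing growth layer was added again at day 5. At 9–11 days, nitro blue tetrazolium was added overnight and colonies were imaged and counted.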

HCT-116 [6] = assay: Antitumor activity against human HCT116 cells harboring KRAS G13D mutant xenografted in NSG mouse assessed as tumor growth inhibition by measuring reduction in tumor weight at 25 mg/kg, ip administered daily for 12 days and measured post-last dose; assay type: functional, organism-based; method in brief: as §1
HCT-116 [7] = assay: Antitumor activity against human HCT116 cells harboring KRAS G13D mutant xenografted in NSG mouse assessed as tumor growth inhibition by measuring reduction in tumor volume at 25 mg/kg, ip administered daily for 12 days and measured daily during compound dosing; assay type: functional, organism-based; method in brief: as §1
[8] = Cytotoxicity against human HME1 cells after 72 hrs by CellTiter-Blue assay; assay type: cell-based
Method in brief: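 Cells were seeded per well (HCT116 1000; MDA-MB-231, MDA-MB-468, NCI-H23, A549, SW948 2000; MCF7, BxPC-3, HME1 3000) and left 20 h at 37 °C. Inhibitor was added at 1–100 μM final for 72 h at 37 °C. CellTiter-Blue was then added for 4 h, and fluorescence was read at ex 560/em 590 nm.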

BXPC-3 = assay: Growth inhibition of human BxPC3 cells after 72 hrs by CellTiter-Blue assay; assay type: functional; details: BXPC-3, 72 h
CCD-841CoN = assay: Growth inhibition of human CCD-841-CoN cells after 72 hrs by CellTiter-Blue assay; assay type: cell-based
Method in brief: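 3000 cells/well seeded, 20 h at 37 °C. Inhibitor added at final 1–100 μM, then 72 h at 37 °C. Viability read by CellTiter-Blue after 4 h at 37 °C, fluorescence 560 nm excitation/590 nm emission. GI50 derived.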

A549 [9] = assay: Potency index, ratio of TM GI50 to compound GI50 for growth inhibition of human A549 cells; assay type: functional
SW948 = assay: Potency index, ratio of TM GI50 to compound GI50 for growth inhibition of human SW948 cells; assay type: functional
HCT-116 [10] = assay: Potency index, ratio of TM GI50 to compound GI50 for growth inhibition of human HCT116 cells; assay type: functional
MCF7 = assay: Potency index, ratio of TM GI50 to compound GI50 for growth inhibition of human MCF7 cells; assay type: functional
MDA-MB-231 = assay: Potency index, ratio of TM GI50 to compound GI50 for growth inhibition of human MDA-MB-231 cells; assay type: functional
[11] = target: T2, NAD-dependent protein deacetylase sirtuin-3, mitochondrial (Homo sapiens, UniProt Q9NTG7); assay: Inhibition of human SIRT3 assessed as reduction in deacetylase activity using acetylated H3K9 as substrate preincubated for 15 mins followed by substrate addition and measured after 15 mins by UV-HPLC analysis
T2 sequence (Q9NTG7 whole entry): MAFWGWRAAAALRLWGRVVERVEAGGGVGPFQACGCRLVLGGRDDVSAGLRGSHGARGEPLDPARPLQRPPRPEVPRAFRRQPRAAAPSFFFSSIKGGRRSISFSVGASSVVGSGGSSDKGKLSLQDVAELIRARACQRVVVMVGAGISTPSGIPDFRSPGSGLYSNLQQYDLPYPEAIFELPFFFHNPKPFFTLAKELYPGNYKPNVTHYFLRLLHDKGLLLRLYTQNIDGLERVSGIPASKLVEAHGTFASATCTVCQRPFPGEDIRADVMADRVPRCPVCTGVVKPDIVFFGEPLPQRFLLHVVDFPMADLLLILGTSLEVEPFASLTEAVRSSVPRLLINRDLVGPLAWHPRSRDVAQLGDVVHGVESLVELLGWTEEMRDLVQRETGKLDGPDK

SMILES	inhibition [1]	GI50 (HCT-116 [2]) [µM]	GI50 (A549 [3]) [µM]	inhibition in vivo at 100 mg/kg (HCT-116 [4]) [%]	GI50 (HCT-116 [5]) [µM]	TGI (HCT-116 [6])	TGI (HCT-116 [7])	Activity [8]	GI50 (BXPC-3) [µM]	GI50 (CCD-841CoN) [µM]	RatioGI50 (A549 [9])	RatioGI50 (SW948)	RatioGI50 (HCT-116 [10])	RatioGI50 (MCF7)	RatioGI50 (MDA-MB-231)	IC50 [11] [µM]
CCCCCCCCNC(=S)NCCCC[C@H](NC(=O)OCc1ccccc1)C(=O)Nc1ccccc1	inactive	58.9	20.8	78	7.4	inactive	inactive	Non-Toxic	72.4	–	–	–	–	–	–	–
CCCCCCCCCCNC(=S)NCCCC[C@H](NC(=O)OCc1ccccc1)C(=O)Nc1ccccc1	inactive	54.4	9	49	7	–	–	Non-Toxic	24.3	47.4	2	2	2	2	2	> 200
